Reference: publication PMC4137986 (Chemical Research in Toxicology, 2014)
Entries after “also recorded” stand apart in the source; their conditions may differ. Read-outs that look alike come from different tables or passages of the source.

Assays:
P450 2B1 = target: T1, P450 2B1 (Rattus norvegicus, UniProt P00176); test: P450 2B1-dependent depentylation of resorufin pentyl ether; format: biochemical
T1 sequence (P00176 1-491): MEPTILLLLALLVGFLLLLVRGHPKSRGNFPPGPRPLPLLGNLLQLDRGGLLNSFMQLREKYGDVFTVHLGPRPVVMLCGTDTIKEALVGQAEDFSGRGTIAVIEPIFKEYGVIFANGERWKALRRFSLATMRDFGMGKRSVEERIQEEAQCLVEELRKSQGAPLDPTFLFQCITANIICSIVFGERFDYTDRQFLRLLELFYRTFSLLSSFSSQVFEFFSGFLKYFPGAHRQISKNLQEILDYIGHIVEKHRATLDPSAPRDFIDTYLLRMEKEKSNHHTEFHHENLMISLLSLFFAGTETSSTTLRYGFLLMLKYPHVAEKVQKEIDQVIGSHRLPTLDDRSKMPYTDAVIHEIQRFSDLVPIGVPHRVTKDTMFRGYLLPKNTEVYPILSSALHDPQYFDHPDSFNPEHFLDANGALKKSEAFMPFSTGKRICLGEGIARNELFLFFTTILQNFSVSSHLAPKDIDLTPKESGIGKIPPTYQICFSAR
Summary of the method: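 Rat P450 2B1 microsomes (5 nM final) were used in 0.1 M potassium phosphate pH 7.6 with MgCl2, with 5 μM resorufin pentyl ether in DMSO. Reactions were started with an NADPH-regenerating system (NADP+, glucose 6-phosphate, G6PDH) and run at 37 °C. Resorufin formation was followed continuously at ex 535/em 585 nm.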

P450 1A1 [1] = target: T2, P450 1A1 (Homo sapiens, UniProt P04798); test: P450 1A1-dependent deethylation of resorufin ethyl ether; format: biochemical
T2 sequence (P04798 1-512): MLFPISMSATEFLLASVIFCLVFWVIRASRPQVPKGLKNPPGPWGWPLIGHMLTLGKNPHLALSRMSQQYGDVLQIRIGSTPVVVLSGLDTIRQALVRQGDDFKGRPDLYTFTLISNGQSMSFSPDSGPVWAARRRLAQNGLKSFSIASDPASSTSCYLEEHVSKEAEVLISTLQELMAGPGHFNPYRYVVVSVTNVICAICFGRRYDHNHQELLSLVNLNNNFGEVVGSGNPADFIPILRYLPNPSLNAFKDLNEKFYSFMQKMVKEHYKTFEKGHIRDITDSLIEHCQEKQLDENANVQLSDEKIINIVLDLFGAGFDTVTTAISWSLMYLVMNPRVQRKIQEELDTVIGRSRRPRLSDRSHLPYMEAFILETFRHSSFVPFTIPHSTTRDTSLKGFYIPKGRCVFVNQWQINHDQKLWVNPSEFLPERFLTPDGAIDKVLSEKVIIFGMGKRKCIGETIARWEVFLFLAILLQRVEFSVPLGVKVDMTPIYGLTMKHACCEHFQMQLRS

P450 1A2 over P450 1A1 = target: T3, P450 1A2 over P450 1A1 (Homo sapiens, UniProt P05177); test: P450 1A2-dependent demethylation of resorufin methyl ether; format: biochemical; conditions: human, recombinant human CYP1A1 and CYP1A2 supersomes, pH 7.6
T3 sequence (P05177 1-516): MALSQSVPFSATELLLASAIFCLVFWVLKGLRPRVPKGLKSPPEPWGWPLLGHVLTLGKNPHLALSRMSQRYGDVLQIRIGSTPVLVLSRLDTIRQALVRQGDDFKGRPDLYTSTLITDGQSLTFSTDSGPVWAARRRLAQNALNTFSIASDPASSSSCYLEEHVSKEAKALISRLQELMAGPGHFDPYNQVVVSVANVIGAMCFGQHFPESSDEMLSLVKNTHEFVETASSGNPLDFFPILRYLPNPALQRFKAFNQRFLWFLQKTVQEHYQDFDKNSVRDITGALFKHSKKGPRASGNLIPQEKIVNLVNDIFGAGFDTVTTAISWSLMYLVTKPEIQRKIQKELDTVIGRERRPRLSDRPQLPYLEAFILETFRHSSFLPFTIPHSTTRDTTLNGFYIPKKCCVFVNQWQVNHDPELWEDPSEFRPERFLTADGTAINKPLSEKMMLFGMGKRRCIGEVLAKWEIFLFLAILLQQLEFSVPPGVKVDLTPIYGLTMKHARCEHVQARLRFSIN

P450 1A2 = target: T4, P450 1A2 (Homo sapiens, UniProt P05177); test: as above; format: biochemical
T4 sequence (P05177 1-516): T3 sequence (P05177 1-516)

P450 1A1 [2] = target: T2, P450 1A1; test: Time-dependent inhibition kinetics of P450 1A1; format: biochemical; conditions: for time-dependent inhibition of P450 1A1 (type of inhibition): time-course curves; for kinact: read-out: limiting kinact
Summary of the method: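 Human P450 1A1 microsomes (1.6 nM) were used with 5 μM resorufin ethyl ether in pH 7.6 phosphate buffer, with the NADPH-regenerating system added to start the reaction at 37 °C. Product was monitored continuously for 6 min at several inhibitor concentrations. Progress curves were fitted to second-order polynomials, and their derivatives gave activity over time. Semilog plots gave t1/2 (0.693/kinact), and KI and limiting kinact came from Kitz–Wilson plots (1/kinact vs 1/[I]).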

P450 1A1 [3] = target: T2, P450 1A1; test: NADPH-dependency assay; format: biochemical; conditions: for NADPH-dependency of the inhibition of P450 1A1: 5 min preincubation with vs without NADPH
Summary of the method: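 Human P450 1A1 microsomes (1.6 nM final) were used in 0.1 M potassium phosphate pH 7.6 with MgCl2, with inhibitor in DMSO at 0.00625 or 0.1 μM. Preincubation was 5 min at 37 °C either with an NADPH-regenerating system, then started with 5 μM resorufin ethyl ether, or without NADPH, then started with regenerating system plus substrate. Resorufin time-course was read at ex 535/em 585 nm, 37 °C.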

P450 1A1 over P450 1A2 = target: T5, P450 1A1 over P450 1A2 (Homo sapiens, UniProt P04798); test: P450 1A1-dependent deethylation of resorufin ethyl ether; format: biochemical; conditions: human, recombinant human CYP1A1 and CYP1A2 supersomes, pH 7.6
T5 sequence (P04798 1-512): T2 sequence (P04798 1-512)

P450 1A1 [4] = target: T2, P450 1A1; conditions: read-out: Ki of well-known P450 1A1 inhibitors; cited from earlier work

Structure (SMILES): C#Cc1ccccc1-c1cc(=O)c2ccccc2o1 [2′EF, 2′-Ethynylflavone]
- Ki (P450 2B1): 15700 nM
- Ki (P450 1A1 [1]): 1640 nM
- selectivity ratio at 6 min (P450 1A2 over P450 1A1): 7.2
- Ki (P450 1A2): 230 nM
- time-dependent inhibition of P450 1A1 (type of inhibition) (P450 1A1 [2]): only a competitive inhibitor
- NADPH-dependency of the inhibition of P450 1A1 (P450 1A1 [3]): does not NADPH-dependently inhibit P450 1A1
- effect of 5 min preincubation with NADPH on P450 1A1 activity (P450 1A1 [3]; inhibitor 0.1 μM): slight influence on enzymatic activity

Structure (SMILES): C#Cc1cccc(-c2cc(=O)c3ccccc3o2)c1 [3′EF, 3′-Ethynylflavone]
- Ki (P450 1A1 [2]): 53 ± 7 nM
- kinact (P450 1A1 [2]): 0.00767 s⁻¹
- time-dependent inhibition of P450 1A1 (type of inhibition) (P450 1A1 [2]): time- and concentration-dependently inhibit P450 1A1
- NADPH-dependency of the inhibition of P450 1A1 (P450 1A1 [3]): exhibit NADPH-dependency
- effect of 5 min preincubation with NADPH on P450 1A1 activity (P450 1A1 [3]; inhibitor 0.00625 μM): complete inhibition; also recorded: completely subvert the enzymatic activity

Structure (SMILES): C#Cc1ccc(-c2cc(=O)c3ccccc3o2)cc1 [4′EF, 4′-Ethynylflavone]
- selectivity ratio at 6 min (P450 1A1 over P450 1A2): 85
- Ki (P450 1A2): 3260 nM
- Ki (P450 1A1 [2]): 56 ± 14 nM
- kinact (P450 1A1 [2]): 0.0055 s⁻¹
- time-dependent inhibition of P450 1A1 (type of inhibition) (P450 1A1 [2]): time- and concentration-dependently inhibit P450 1A1
- NADPH-dependency of the inhibition of P450 1A1 (P450 1A1 [3]): exhibit NADPH-dependency
- effect of 5 min preincubation with NADPH on P450 1A1 activity (P450 1A1 [3]; inhibitor 0.00625 μM): complete inhibition

Structure (SMILES): C#Cc1cccc2oc(-c3ccccc3)cc(=O)c12 [5EF, 5-Ethynylflavone]
- Ki (P450 1A1 [1]): 1230 nM
- Ki (P450 1A1 [2]): 510 ± 90 nM
- kinact (P450 1A1 [2]): 0.0011 s⁻¹
- time-dependent inhibition of P450 1A1 (type of inhibition) (P450 1A1 [2]): time- and concentration-dependently inhibit P450 1A1
- NADPH-dependency of the inhibition of P450 1A1 (P450 1A1 [3]): exhibit NADPH-dependency
- effect of 5 min preincubation with NADPH on P450 1A1 activity (P450 1A1 [3]; inhibitor 0.1 μM): considerable inhibition

Structure (SMILES): C#Cc1ccc2oc(-c3ccccc3)cc(=O)c2c1 [6EF, 6-Ethynylflavone]
- Ki (P450 1A1 [1]): 35 nM
- selectivity ratio at 6 min (P450 1A1 over P450 1A2): 177
- Ki (P450 1A2): 6200 nM
- Ki (P450 1A1 [2]): 43 ± 8 nM
- kinact (P450 1A1 [2]): 0.0055 s⁻¹
- time-dependent inhibition of P450 1A1 (type of inhibition) (P450 1A1 [2]): time- and concentration-dependently inhibit P450 1A1
- NADPH-dependency of the inhibition of P450 1A1 (P450 1A1 [3]): exhibit NADPH-dependency
- effect of 5 min preincubation with NADPH on P450 1A1 activity (P450 1A1 [3]; inhibitor 0.00625 μM): complete inhibition

Structure (SMILES): C#Cc1ccc2cc(-c3ccccc3)c(=O)oc2c1 [7E3PC, 7-ethynyl-3-phenylcoumarin, reference compound]
- Ki (P450 1A1 [1]): 740 nM

Structure (SMILES): C#Cc1ccc2c(=O)cc(-c3ccccc3)oc2c1 [7EF, 7-Ethynylflavone]
- Ki (P450 1A1 [2]): 35 ± 12 nM
- kinact (P450 1A1 [2]): 0.007 s⁻¹
- time-dependent inhibition of P450 1A1 (type of inhibition) (P450 1A1 [2]): time- and concentration-dependently inhibit P450 1A1
- NADPH-dependency of the inhibition of P450 1A1 (P450 1A1 [3]): exhibit NADPH-dependency
- effect of 5 min preincubation with NADPH on P450 1A1 activity (P450 1A1 [3]; inhibitor 0.00625 μM): complete inhibition; also recorded: completely subvert the enzymatic activity

Structure (SMILES): c1cc2ccc3cccc4ccc(c1)c2c34 [pyrene]
- Ki (P450 1A1 [4]): ~40 nM

Structure (SMILES): O=c1cc(-c2ccccc2)oc2c1ccc1ccccc12 [αNF, α-naphthoflavone]
- Ki (P450 1A1 [4]): ~40 nM
